Reference: ChEMBL document CHEMBL4842372, “Discovery of ARD-2585 as an Exceptionally Potent and Orally Active PROTAC Degrader of Androgen Receptor for the Treatment of Advanced Prostate Cancer” (J Med Chem, 2021)
pIC50: −log10 of the molar value. Activity calls are given as the source filed them. The calls are words filed in the database; no cut-off is given here.

Columns and labels:
VCaP [1] = assay: Growth inhibition of human VCaP cells assessed as cell viability by WST-8 assay; assay type: functional, cell-based
LNCaP = assay: Growth inhibition of human LNCaP cells carrying AR T878A mutant assessed as cell viability by WST-8 assay; assay type: functional, cell-based
[2] = Drug distribution in prostate gland of CB17:SCID mouse xenografted with human VCaP cells at 20 mg/kg, po measured at 24 hrs by LCMS analysis; assay type: ADME, organism-based; conditions: read-out: Drug uptake
In short: (§1)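 Tumor-bearing male CB17 SCID mice (VCaP xenografts) given one 20 mg/kg oral dose in 100% PEG200, three mice per time point; plasma, tumor, liver, kidney, prostate and heart taken at 1, 6 and 24 h; tissues homogenised in water/acetonitrile, protein precipitated with cold acetonitrile, drug quantified by LC–MS/MS; ratios are tissue over plasma level.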

VCaP [3] = assay: Antitumor activity against human VCaP cells xenografted in CB17:SCID mouse assessed as reduction in AR protein level in tumor at 10 mg/kg, po for 3 days measured at 24 hrs by Western blot analysis; assay type: functional; conditions: 72 h, time 3 day
In short: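 Male CB17 SCID mice bearing subcutaneous VCaP tumors (5 × 10^6 cells in Matrigel); dosed by oral gavage in 100% PEG200 at 10 mg/kg daily for 3 days; tumors harvested 3, 6 and 24 h post-dose, lysed in RIPA, Western blot for AR with GAPDH loading control, bands quantified by densitometry relative to loading control.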

[4] = Drug distribution in CB17:SCID mouse xenografted with human VCaP cells assessed as tumor to plasma ratio at 20 mg/kg, po measured at 1 hrs by LCMS analysis; assay type: ADME, organism-based; in short: as §1
[5] = Drug distribution in CB17:SCID mouse xenografted with human VCaP cells assessed as heart to plasma ratio at 20 mg/kg, po measured at 1 hrs by LCMS analysis; assay type: ADME, organism-based; in short: as §1
[6] = Drug distribution in liver of CB17:SCID mouse xenografted with human VCaP cells at 20 mg/kg, po measured at 6 hrs by LCMS analysis; assay type: ADME, organism-based; conditions: read-out: Drug uptake; in short: as §1
[7] = Drug distribution in CB17:SCID mouse xenografted with human VCaP cells assessed as prostate gland to plasma ratio at 20 mg/kg, po measured at 6 hrs by LCMS analysis; assay type: ADME, organism-based; in short: as §1
[8] = Drug distribution in CB17:SCID mouse xenografted with human VCaP cells assessed as heart to plasma ratio at 20 mg/kg, po measured at 6 hrs by LCMS analysis; assay type: ADME, organism-based; in short: as §1
[9] = Drug distribution in kidney of CB17:SCID mouse xenografted with human VCaP cells at 20 mg/kg, po measured at 24 hrs by LCMS analysis; assay type: ADME, organism-based; conditions: read-out: Drug uptake; in short: as §1
[10] = Drug distribution in CB17:SCID mouse xenografted with human VCaP cells assessed as kidney to plasma ratio at 20 mg/kg, po measured at 24 hrs by LCMS analysis; assay type: ADME, organism-based; in short: as §1
VCaP [11] = assay: Antitumor activity against human VCaP cells xenografted in CB17:SCID mouse assessed as tumor growth inhibition at 20 mg/kg, po treated for 37 days relative to control; assay type: functional; conditions: 888 h, time 37 day, read-out: TGI
VCaP [12] = assay: Antitumor activity against human VCaP cells xenografted in CB17:SCID mouse assessed as tumor growth inhibition at 40 mg/kg, po treated for 37 days relative to control; assay type: functional; conditions: 888 h, time 37 day, read-out: TGI
[13] = target: T1, Protein cereblon/Androgen receptor (Homo sapiens, UniProt P10275+Q96SW2); assay: Protac activity at CRBN/AR in human 22Rv1 cells assessed as reduction in AR protein level at 0.1 nM after 24 hrs by Western blot analysis relative to control; assay type: cell-based
In short: (§2)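 Western blot of AR after 24 h exposure to a concentration series in ATCC-derived cells, all with 10% FBS at 37 °C and 5% CO2: LNCaP and 22Rv1 in RPMI1640, VCaP in DMEM with Glutamax, MDA-PCa-2b in F-12K. Lysis in RIPA with protease and phosphatase inhibitors, then 4–12% SDS-PAGE and PVDF transfer. Band minus background is normalised to GAPDH.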

[14] = target: T1, Protein cereblon/Androgen receptor; assay: Protac activity at CRBN/AR in human 22Rv1 cells assessed as maximal AR degradation at 0.1 nM after 24 hrs by Western blot analysis relative to control; assay type: cell-based; in short: as §2
[15] = target: T1, Protein cereblon/Androgen receptor; assay: Protac activity at CRBN/AR in human 22Rv1 cells assessed as reduction in AR protein level at 30 nM after 24 hrs by Western blot analysis relative to control; assay type: cell-based; in short: as §2
VCaP [16] = assay: Potency index, ratio of ARV-110 IC50 to compound IC50 for reduction in AR degradation human VCaP cells after 24 hrs by Western blot analysis; assay type: functional
[17] = target: T1, Protein cereblon/Androgen receptor; assay: Protac activity at CRBN/AR in human VCaP cells assessed as reduction in AR protein level at 100 nM after 3 hrs in presence of MG-132 by Western blot analysis
[18] = target: T1, Protein cereblon/Androgen receptor; assay: Protac activity at CRBN/AR in human VCaP cells assessed as reduction in AR protein level at 100 nM after 3 hrs in presence of MLN4924 by Western blot analysis
[19] = target: T1, Protein cereblon/Androgen receptor; assay: Protac activity at CRBN/AR in human VCaP cells assessed as reduction in AR protein level at 100 nM after 3 hrs in presence of thalidomide by Western blot analysis
[20] = system: Protein cereblon/Androgen receptor (Homo sapiens), P10275+Q96SW2 [T878A]; assay: Protac activity at CRBN/AR T878A mutant in human LNCaP cells assessed as reduction in AR protein level at 100 nM after 3 hrs in presence of MG-132 by Western blot analysis
[21] = system: Protein cereblon/Androgen receptor (Homo sapiens), P10275+Q96SW2 [T878A]; assay: Protac activity at CRBN/AR T878A mutant in human LNCaP cells assessed as reduction in AR protein level at 100 nM after 3 hrs in presence of thalidomide by Western blot analysis
[22] = target: T1, Protein cereblon/Androgen receptor; assay: Protac activity at CRBN/AR in human VCaP cells assessed as reduction in AR protein level at 100 nM after 3 hrs in presence of N-((1r,4r)-4-((3-chloro-4-cyanophenyl)(methyl)amino)cyclohexyl)-4-(4-methylpiperazin-1-yl)benzamide by Western blot analysis
[23] = system: Protein cereblon/Androgen receptor (Homo sapiens), P10275+Q96SW2 [T878A]; assay: Protac activity at CRBN/AR T878A mutant in human LNCaP cells assessed as reduction in AR protein level at 100 nM after 3 hrs in presence of N-((1r,4r)-4-((3-chloro-4-cyanophenyl)(methyl)amino)cyclohexyl)-4-(4-methylpiperazin-1-yl)benzamide by Western blot analysis

T1 sequence (P10275 whole entry, looked up): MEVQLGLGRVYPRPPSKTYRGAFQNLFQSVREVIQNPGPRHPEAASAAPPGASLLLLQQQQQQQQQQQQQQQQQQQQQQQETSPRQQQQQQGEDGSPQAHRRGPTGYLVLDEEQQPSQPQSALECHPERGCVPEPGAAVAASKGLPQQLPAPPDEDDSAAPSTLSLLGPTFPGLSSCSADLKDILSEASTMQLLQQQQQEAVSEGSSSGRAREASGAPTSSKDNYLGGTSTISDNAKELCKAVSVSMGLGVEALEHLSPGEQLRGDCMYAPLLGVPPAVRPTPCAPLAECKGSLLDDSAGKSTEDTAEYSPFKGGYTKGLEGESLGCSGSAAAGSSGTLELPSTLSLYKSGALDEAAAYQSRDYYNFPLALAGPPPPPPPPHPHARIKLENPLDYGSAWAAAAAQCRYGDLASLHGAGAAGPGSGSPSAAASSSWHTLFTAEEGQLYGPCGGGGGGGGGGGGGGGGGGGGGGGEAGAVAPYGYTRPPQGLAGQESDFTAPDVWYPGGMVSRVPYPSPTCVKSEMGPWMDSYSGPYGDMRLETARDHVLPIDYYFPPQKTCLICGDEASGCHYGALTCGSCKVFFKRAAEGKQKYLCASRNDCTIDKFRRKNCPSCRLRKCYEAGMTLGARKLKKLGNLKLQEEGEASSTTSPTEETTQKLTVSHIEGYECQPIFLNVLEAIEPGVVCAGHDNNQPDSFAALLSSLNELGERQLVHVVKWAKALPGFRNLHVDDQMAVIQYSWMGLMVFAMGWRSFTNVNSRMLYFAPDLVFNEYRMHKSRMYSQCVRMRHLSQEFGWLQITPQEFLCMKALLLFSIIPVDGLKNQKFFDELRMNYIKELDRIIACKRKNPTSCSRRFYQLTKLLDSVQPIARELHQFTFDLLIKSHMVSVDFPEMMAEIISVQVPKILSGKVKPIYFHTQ
T1 sequence (Q96SW2 whole entry, looked up): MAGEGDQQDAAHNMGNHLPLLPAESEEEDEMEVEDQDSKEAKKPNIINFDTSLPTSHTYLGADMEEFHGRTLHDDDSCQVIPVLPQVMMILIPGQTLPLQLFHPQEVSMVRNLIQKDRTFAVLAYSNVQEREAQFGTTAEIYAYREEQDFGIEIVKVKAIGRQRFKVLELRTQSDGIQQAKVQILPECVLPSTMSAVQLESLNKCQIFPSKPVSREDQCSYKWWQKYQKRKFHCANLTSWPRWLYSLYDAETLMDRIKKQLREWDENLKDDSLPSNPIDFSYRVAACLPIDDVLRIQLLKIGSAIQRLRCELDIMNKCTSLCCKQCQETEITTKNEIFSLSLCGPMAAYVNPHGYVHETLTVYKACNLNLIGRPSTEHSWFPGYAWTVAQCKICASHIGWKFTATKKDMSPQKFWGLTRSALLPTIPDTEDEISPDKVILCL

## CN(c1ccc(C#N)c(Cl)c1)[C@H]1CC[C@H](NC(=O)c2ccc(N3CCN(C4CN(c5ccc6c(c5)C(=O)N(C5CCC(=O)NC5=O)C6=O)C4)CC3)cc2)CC1 (some centres undefined)
VCaP [1]
  pIC50: 8.82
LNCaP
  pIC50: 7.79
[2]
  concentration at 24 h: 107 ng/g
VCaP [3]
  inhibition in vivo at 10 mg/kg: 78%
[4]
  Kp at 1 h: 0.7
[5]
  Kp at 1 h: 3
[6]
  concentration at 6 h: 3510 ng/g
[7]
  Kp at 6 h: 0.6
[8]
  Kp at 6 h: 2.5
[9]
  concentration at 24 h: 366 ng/g
[10]
  Kp at 24 h: 1.7
VCaP [11]
  inhibition in vivo at 20 mg/kg: 74.3%
VCaP [12]
  inhibition in vivo at 40 mg/kg: 65.9%
[13]
  inhibition: > 80%
[14]
  Emax: > 95%
[15]
  inhibition: 80%
VCaP [16]
  Ratio: 30
[17]
  Activity: inactive
[18]
  Activity: inactive
[19]
  Activity: inactive
[20]
  Activity: inactive
[21]
  Activity: inactive
[22]
  Activity: inactive
[23]
  Activity: inactive
